Shown are actives, neighbours in structure and some others; about 3.1% of the full set was active somewhere.
PAFAH1B2 FP inh: blocks human PAF acetylhydrolase 1b catalytic subunit 2; recombinant PAFAH1B2, FP-rhodamine activity probe, fluorescence polarization; inhibition, % at 3.39 µM; actives 1.2% (n = 340,000);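 active = inhibition above the mean of all tested compounds plus 3 SD, cut at about 24% in these data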;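 note: 0% = enzyme with DMSO and 100% = wells lacking PAFAH1B2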
Target sequence (P68402 whole entry, looked up): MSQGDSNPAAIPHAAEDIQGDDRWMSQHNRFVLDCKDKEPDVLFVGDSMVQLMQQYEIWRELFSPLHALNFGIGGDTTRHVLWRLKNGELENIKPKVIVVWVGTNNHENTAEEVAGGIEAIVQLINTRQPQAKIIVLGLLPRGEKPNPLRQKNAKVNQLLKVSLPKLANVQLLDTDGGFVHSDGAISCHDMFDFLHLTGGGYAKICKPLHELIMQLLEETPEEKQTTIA
PAFAH1B3 inh: inhibitors of human PAFAH1B3; inhibition, % at 3.39 µM; actives 0.28% (n = 340,000); AID 492972; recombinant PAFAH1B3, FP-rhodamine probe, fluorescence polarization;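 active = inhibition above the screen-wide average of all tested compounds plus 3 SD, cut at about 25% in these data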;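 note: 0% = enzyme with DMSO only and 100% = wells lacking PAFAH1B3 protein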
Target sequence (Q15102 whole entry, looked up): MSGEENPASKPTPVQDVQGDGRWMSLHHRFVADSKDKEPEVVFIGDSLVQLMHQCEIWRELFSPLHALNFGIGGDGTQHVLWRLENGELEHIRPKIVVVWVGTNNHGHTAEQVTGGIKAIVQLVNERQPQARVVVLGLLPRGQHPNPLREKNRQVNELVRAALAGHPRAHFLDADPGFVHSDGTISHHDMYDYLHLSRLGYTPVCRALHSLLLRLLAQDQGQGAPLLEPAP
Apaf-1 inh: blocks human Apaf-1 apoptosome activity | reconstituted apoptosome caspase-3 activity, DEVD-Rh110 fluorescence | AID 489030 | actives 0.71% (n = 330,000) | inhibition, % at 20 µM; active = inhibition of at least 40% at 20 µM;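 note: plate controls were DMSO wells for no effect and DEVD-CHO caspase inhibitor wells for full effect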
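System: Apoptosome proteins | Medium: Hepes pH 7.5 with detergent and BSA | Also added: Cytochrome c trigger plus (Z-DEVD)2-Rh110 caspase-3 substrate | Incubation: 30 min compound preincubation, 50 min activation, room temperature | Detection: Rhodamine 110 fluorescence at Ex 480/Em 540 nm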
pPAFAH FP inh: inhibitors of human plasma PAF acetylhydrolase (pPAFAH) | Q13093 | recombinant pPAFAH, FP-rhodamine probe fluorescence polarization | inhibition, % at 3.39 µM | actives 1.5% (n = 330,000) | AID 463082;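 active = inhibition above the mean inhibition across the screen plus 3 SD, cut at about 25% in these data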;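 note: inhibitors block binding of the rhodamine activity-based probe so polarization drops; 0% = enzyme with DMSO and 100% = wells lacking pPAFAH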
PAFAH2 inh: inhibitors of human PAFAH2. Q99487. recombinant PAFAH2, FP-rhodamine activity probe, fluorescence polarization. inhibition, % at 3.39 µM. actives 0.99% (n = 340,000);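 active = inhibition above the mean over all tested compounds plus 3 SD, cut at about 30% in these data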;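 note: inhibitors block probe labeling of enzyme so polarization drops; 0% = enzyme with DMSO and 100% = wells lacking PAFAH2 protein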
Apaf-1 inh conf: Apaf-1 inhibition, single-dose confirmed. shares compounds with Apaf-1 inh. inhibition, % at 20 µM. actives 25% (n = 1,800). reconstituted apoptosome, caspase-3 DEVD-Rh110 fluorescence;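 active = mean inhibition of at least 40% at 20 µM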;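 note: plate controls were DMSO wells for no effect and DEVD-CHO caspase inhibitor control wells for full effect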
Rh110 interf inh: counter-screen for Apaf-1 inhibitors: fluorescence interference. AID 504615. 1,800 tested, under 10 active. shares compounds with Apaf-1 inh. activation (fluorescence interference), % at 20 µM. Rh110 fluorescence interference, quenched caspase reaction;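 active = signal rise of 40% or more at 20 µM, treated as a fluorescence artifact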
Apaf1 inh interf: shows fluorescence interference in the Apaf-1 inhibitor assay format. shares compounds with Apaf-1 inh. IC50, µM. fluorescence interference counterscreen, Apaf-1 assay format. 460 tested, under 10 active. AID 588538; call rule not given here
* = called active by the depositor; x = no result given; ! = not confirmed by another sample.

SMILES | PAFAH1B2 FP inh | PAFAH1B3 inh | Apaf-1 inh | pPAFAH FP inh | PAFAH2 inh | Apaf-1 inh conf | Rh110 interf inh | others
CN1CCc2cccc3c2[C@@H]1Cc1ccc(O)c(O)c1-3 | 1.1 | 17.4 | 49.9* | 23.2 | 7.7 | 24.7 | 14.1
O=C(Nc1ccc(-c2nc3ccc(NC(=O)c4cccs4)cc3[nH]2)cc1)c1cccs1 | 0.6 | 17.5 | 68.9* | 15.3 | 7.8 | 90.0* | 6.7 | Apaf1 inh interf=>100
Cc1ccc(CC(=O)NNC(=O)c2ccncc2)cc1C | 3.4 | -6.1 | -0.1 | 5.3 | -6.1 | x | x
CCCCCCCCCCCCCCCC(O)C(N)CO (stereo not drawn) | -4.0 | -1.0 | 80.2* | 0.9 | -1.6 | 20.8 | 12.9
CCCCCCCCCCOC(=O)Cn1c(COc2ccc(OC)cc2)[n+](C)c2ccccc21 | 4.5 | -8.9 | 72.4* | 6.6 | 8.3 | 68.2* | 17.4 | Apaf1 inh interf=>100
COc1cc(CCC(=O)OCC(=O)Nc2ccc(F)cc2F)cc(OC)c1OC | -0.9 | -3.5 | 7.1 | 7.2 | 1.6 | x | x
CC1(C)Cc2cccc(OCC(=O)N3CCN(c4cccc(C(F)(F)F)c4)CC3)c2O1 | 0.4 | 4.2 | 44.6* | 7.7 | -6.8 | 44.9* | 9.4 | Apaf1 inh interf=>100
COc1ccc(-c2cn(Cc3ccc4c(c3)C(=O)c3ccccc3C4=O)nn2)cc1 | -0.2 | 6.4 | 0.7 | 2.1 | 6.8 | x | x
O=C(CCc1nc(-c2ccccc2)no1)NC1CCCCCC1 | 2.8 | 1.4 | -2.2 | -0.5 | 5.8 | x | x
Cc1cc(SCC(=O)c2ccc3c(c2)OCO3)nc2ccccc12 | 2.2 | -8.1 | -1.3 | 2.5 | -12.9 | x | x
CN1C(=O)CC(Nc2cccc3cccc(N)c23)C1=O (stereo not drawn) | 3.9 | 7.0 | 53.9* | 17.9 | 3.1 | 11.8 | 2.6
COCCCNC(=O)c1cc2cc(Br)ccc2oc1=O | 4.2 | 5.8 | -3.4 | 0.4 | -3.2 | x | x
CCCCCCNC(=O)N[C@@H](C(=O)NCCC[C@H]1CN2C(=NC[C@@H]2Cc2ccccc2)N1CCc1cccc(OC)c1)C(C)C | x | x | 53.7* | 2.4 | x | 20.9 | 13.6
Cc1[nH]n(-c2ccccc2)c(=O)c1/C=N/NC(=O)c1cccc([N+](=O)[O-])c1 | -1.7 | 5.6 | 55.7* | 2.3 | 7.8 | 53.1* | 1.5 | Apaf1 inh interf=>100
CNC(=O)CN1C(=O)c2cccc3cccc1c23 | 1.0 | 1.2 | -6.7 | 3.8 | -3.2 | x | x
Cc1ccc(NC(=O)c2cc(=O)c3ccccc3o2)cc1 | 5.3 | 1.3 | 11.7 | 2.1 | 3.1 | x | x
Cc1ccccc1-c1nn[nH]n1 | 1.9 | 7.1 | -2.5 | 0.2 | -5.1 | x | x
CN(C)c1ccnc2c[cH-]cc12.[Fe].c1ccc(-[c-]2[c-](-c3ccccc3)[c-](-c3ccccc3)[c-](-c3ccccc3)[c-]2-c2ccccc2)cc1 (stereo not drawn) | 1.4 | 2.1 | 47.2*! | 2.4 | 3.0 | 3.9 | 5.4
COc1ccc2nc(NC(=O)CN3C(=O)NC4(CCCCC4)C3=O)sc2c1 | -3.1 | 1.6 | 14.7 | -1.1 | -3.8 | x | x
CC1CN(Cc2c(O)ccc3c2oc(=O)c2ccccc23)CC(C)O1 (stereo not drawn) | 1.9 | 10.6 | 44.3* | -0.2 | -5.2 | 36.7 | 6.9
Cc1cc(C)cc(N(CC(=O)Nc2ccc(C)cc2Cl)S(=O)(=O)c2c(C)[nH]c(=O)[nH]c2=O)c1 | 3.1 | -7.2 | 17.9 | 3.8 | 2.3 | x | x
CCN1CCN(Cc2ccc(NC(=O)c3ccc(C)c(NC(=O)c4csc(-c5ccncc5)n4)c3)cc2C(F)(F)F)CC1 | 1.2 | -0.7 | 58.5* | -5.6 | -1.1 | 28.4 | 1.0
Cc1ccc(S(=O)(=O)Nc2ccccc2)cc1[N+](=O)[O-] | 7.9 | 2.6 | x | x | 4.8 | x | x
